Screening results deposited in PubChem by several laboratories.
HGIII-sPLA2 inh: Blocks human group III sPLA2 activity; QFRET BODIPY PC-A2 liposome hydrolysis, fluorescence; inhibition, % at 12.2 µM; 370,000 tested, 0.56% active; AID 743126;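 active = inhibition above mean plus 3 SD of compounds lying within the high and low control bounds, cut at about 19% in these data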
NRP1-CendR mod: modulators of CendR peptide binding to human neuropilin-1; O14786; FAM-RPARPAR peptide binding to NRP-1, fluorescence polarization; inhibition, % at 25 µM; 360,000 tested, 0.85% active; AID 602438;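 active = inhibition or corrected inhibition above about 18%, plus a signal ratio from 0.5 to 1.5, limit read from the data, passing the limit was not always enough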
M18AAP inhibitor: blocks P. falciparum M18 aspartyl aminopeptidase. recombinant PfM18AAP, H-Glu-NHMec fluorogenic cleavage. inhibition, % at 7.35 µM. 290,000 tested, 1.2% active;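 active = inhibition above the campaign mean inhibition over all tested compounds plus 3 SD, cut at about 28% in these data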
Hep lipid drop: hepatic lipid droplet formation modulation; AID 1656; AML12 mouse hepatocytes, oleate lipid droplets, BODIPY imaging; inhibition, % at 6.5 µM; 240,000 tested, 0.4% active;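 active = lipid droplet intensity inhibited by at least 50%, with more than 500 cells counted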
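material = mouse AML12 hepatocyte cell line, fixed after treatment | also added = 100 µM oleic acid challenge | doses = compound at 6.5 µM only | schedule = overnight exposure | technique = Image-based BODIPY and DAPI two-channel analysis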
HTR2A ag: activates the mouse 5-HT2A serotonin receptor; 360,000 tested, 0.66% active; CHO-K1 mHTR2A beta-arrestin complementation, luminescence; percent of 30 µM serotonin response; activation, % at 7.6 µM;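 active = activation above a run cutoff, the mean activation of all tested compounds plus 3 SD, cut at about 14% in these data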
Target sequence (P35363 whole entry, looked up): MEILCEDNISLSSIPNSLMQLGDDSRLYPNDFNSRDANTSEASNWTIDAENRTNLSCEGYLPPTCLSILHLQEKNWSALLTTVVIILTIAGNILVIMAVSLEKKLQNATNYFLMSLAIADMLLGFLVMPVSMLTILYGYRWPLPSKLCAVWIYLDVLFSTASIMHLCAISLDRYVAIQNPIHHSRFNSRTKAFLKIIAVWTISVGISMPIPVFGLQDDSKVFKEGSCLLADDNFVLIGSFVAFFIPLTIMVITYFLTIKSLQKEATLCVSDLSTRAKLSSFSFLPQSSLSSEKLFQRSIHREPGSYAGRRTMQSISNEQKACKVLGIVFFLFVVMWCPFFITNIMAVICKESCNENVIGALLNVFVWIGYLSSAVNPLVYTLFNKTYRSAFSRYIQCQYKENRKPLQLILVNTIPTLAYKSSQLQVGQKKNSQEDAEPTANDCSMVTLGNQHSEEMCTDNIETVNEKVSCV
Arrestin-AP2 inh: inhibitors of human beta-arrestin and AP2 interaction. 340,000 tested, 0.31% active. inhibition, % at 10 µM. FITC-arrestin peptide / GST-AP2 beads, flow cytometry; AP2 beta2 appendage carries R879A mutation;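 active = inhibition above a set limit, near 3 SD of compounds lacking own fluorescence, cut at about 54% in these data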
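Material – GST-tagged AP2 beta2-adaptin appendage (R879A) on 4 µm glutathione beads · Probe or stimulus – fluorescein-tagged arrestin peptide at 50 nM final · Timing – 12 min plus 1 h, RT · Detection – bead flow cytometry, FITC channel · Read-out basis – inhibition as reduced fluorescein signal on beads, percent · Medium – PBS plus Tween 20 (0.05%) and BSA (0.1%)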
OPRM1 ag: activates human mu opioid receptor in HTR2A counterscreen | shares compounds with HTR2A ag | U2OS OPRM1 beta-arrestin PathHunter, luminescence; DMSO 0%, DAMGO 9.3 µM 100% | activation, % at 9.3 µM | 2,300 tested, 5.3% active | AID 624380;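 active = mean activation above the mean of DMSO-only wells plus 3 SD, cut at about 0.5% in these data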
m5-HT2A ag conf: mouse HTR2A agonism confirmed | CHO-K1 PathHunter beta-arrestin recruitment, luminescence; DMSO 0%, 30 µM serotonin 100% | 2,300 tested, 19% active | activation, % at 7.6 µM | shares compounds with HTR2A ag;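 active = mean activation across triplicates above the hit threshold derived in the original primary screen, cut at about 15% in these data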
Numbers stand for hits; ! = a repeat was not active. A selection: hits, their analogues and other compounds. The true share with any hit is near 3.3%.

OCCNCCc1c[nH]c2ccc(OCc3ccccc3)cc12 was read as HGIII-sPLA2 inh inactive, NRP1-CendR mod inactive, M18AAP inhibitor inactive, Hep lipid drop inactive, HTR2A ag inactive and Arrestin-AP2 inh inactive.
For CC(=NCc1cccnc1)c1c(O)n(-c2ccccc2C)c(=O)[nH]c1=O the results were HGIII-sPLA2 inh inactive, NRP1-CendR mod inactive, M18AAP inhibitor inactive, Hep lipid drop inactive, HTR2A ag inactive and Arrestin-AP2 inh inactive.
For Cc1[nH]c2c(C(F)(F)F)cccc2c1CCN the results were HGIII-sPLA2 inh inactive, NRP1-CendR mod inactive, M18AAP inhibitor inactive, Hep lipid drop inactive, HTR2A ag 48.0, Arrestin-AP2 inh inactive, OPRM1 ag inactive and m5-HT2A ag conf 32.4.
For Cc1ccc(NC2=NCCCS2)c(C)c1C the results were HGIII-sPLA2 inh inactive, NRP1-CendR mod inactive, M18AAP inhibitor inactive, Hep lipid drop inactive, HTR2A ag 18.5, Arrestin-AP2 inh inactive, OPRM1 ag inactive and m5-HT2A ag conf 14.8.
CC(=O)c1cccc(OCC(O)CN2CC=C(c3ccccc3)CC2)c1 (stereo unspecified) was read as HGIII-sPLA2 inh inactive, NRP1-CendR mod inactive, M18AAP inhibitor inactive, HTR2A ag 18.6, Arrestin-AP2 inh inactive, OPRM1 ag inactive and m5-HT2A ag conf 79.5.
`CN(C)c1ccccc1` gave HGIII-sPLA2 inh inactive, NRP1-CendR mod inactive and HTR2A ag inactive.
`Cc1ncc([N+](=O)[O-])n1CCOc1nonc1N` gave HGIII-sPLA2 inh inactive, NRP1-CendR mod inactive, M18AAP inhibitor inactive, Hep lipid drop inactive, HTR2A ag inactive and Arrestin-AP2 inh inactive.
Screening C[C@]12CCC(OC(=O)CCC(=O)O)CC1=CCC1C2CC[C@]2(C)C(=O)CCC12 (stereo partly specified) returned HGIII-sPLA2 inh inactive, NRP1-CendR mod inactive, M18AAP inhibitor inactive, Hep lipid drop inactive, HTR2A ag inactive and Arrestin-AP2 inh inactive.
Screening Cc1cc(C)n2c(Br)c(CN3CC4CC(C3)c3cccc(=O)n3C4)nc2n1 (stereo unspecified) returned HGIII-sPLA2 inh inactive, NRP1-CendR mod inactive, M18AAP inhibitor inactive, Hep lipid drop inactive, HTR2A ag 22, Arrestin-AP2 inh inactive, OPRM1 ag inactive and m5-HT2A ag conf inactive.
Screening C[C@]12CC[C@H](OS(=O)(=O)O)CC1=CC[C@@H]1[C@@H]2CC[C@]2(C)C(=O)CC[C@@H]12 returned HGIII-sPLA2 inh inactive, NRP1-CendR mod inactive, HTR2A ag 14.8!, Arrestin-AP2 inh inactive, OPRM1 ag inactive and m5-HT2A ag conf inactive.
Screening O=C1C2(c3ccccc3)CN3CN(C2)CC1(c1ccccc1)C3 returned HGIII-sPLA2 inh inactive, NRP1-CendR mod inactive, M18AAP inhibitor inactive, Hep lipid drop inactive, HTR2A ag inactive and Arrestin-AP2 inh inactive.
`CCOP(=O)(OCC)C(O)c1ccccc1` (stereo unspecified) gave HGIII-sPLA2 inh inactive, NRP1-CendR mod inactive, M18AAP inhibitor inactive, Hep lipid drop inactive, HTR2A ag 15.8, Arrestin-AP2 inh inactive, OPRM1 ag inactive and m5-HT2A ag conf inactive.
Screening CCCCn1c(O)c(C(=O)/C=C/c2ccc3c(c2)OCO3)c(=O)[nH]c1=O returned HGIII-sPLA2 inh inactive, NRP1-CendR mod inactive, M18AAP inhibitor inactive, Hep lipid drop inactive, HTR2A ag 27, Arrestin-AP2 inh inactive, OPRM1 ag inactive and m5-HT2A ag conf inactive.
For CC(N)Cc1c[nH]c2ccc(O)cc12 (stereo unspecified) the results were HGIII-sPLA2 inh inactive, NRP1-CendR mod inactive, HTR2A ag 49.4, Arrestin-AP2 inh inactive, OPRM1 ag inactive and m5-HT2A ag conf 32.4.
Screening Cc1cccc(OP(=O)(NCc2ccccc2)Oc2cccc(C)c2)c1 returned HGIII-sPLA2 inh inactive, NRP1-CendR mod inactive, M18AAP inhibitor inactive, Hep lipid drop inactive, HTR2A ag inactive and Arrestin-AP2 inh inactive.
For CCCN1CCc2cccc3c2[C@H]1Cc1ccc(O)c(O)c1-3 the results were NRP1-CendR mod inactive, HTR2A ag 61.7, Arrestin-AP2 inh inactive, OPRM1 ag 1.4 and m5-HT2A ag conf 135.7.
CC(N)Cc1c[nH]c2ccc(OCc3cccs3)cc12 (stereo unspecified) was read as HGIII-sPLA2 inh inactive, NRP1-CendR mod inactive, HTR2A ag 21.8, Arrestin-AP2 inh inactive, OPRM1 ag inactive and m5-HT2A ag conf inactive.
Screening CN1c2ccc(Br)cc2[C@@H]2NCC[C@@H]2[C@@H]1CO returned HGIII-sPLA2 inh inactive.
For CCN(C(=O)COC(=O)c1cn(C)c2ccccc12)c1ccc(F)cc1 the results were HGIII-sPLA2 inh inactive, NRP1-CendR mod inactive, HTR2A ag inactive and Arrestin-AP2 inh inactive.
For CCCCC1(CC)COP(=O)(OCC(Cl)(Cl)Cl)OC1 (stereo unspecified) the results were HGIII-sPLA2 inh inactive, NRP1-CendR mod inactive, HTR2A ag 20, Arrestin-AP2 inh inactive, OPRM1 ag inactive and m5-HT2A ag conf inactive.
For CCN(CC)C(=O)N[C@H]1C[C@@H]2c3cccc4[nH]cc(c34)C[C@H]2N(C)C1 the results were HGIII-sPLA2 inh inactive, NRP1-CendR mod inactive, M18AAP inhibitor inactive, Hep lipid drop inactive, HTR2A ag 38.9, Arrestin-AP2 inh inactive, OPRM1 ag inactive and m5-HT2A ag conf 92.8.
COc1ccc(-n2nnnc2C(c2cc3ccccc3o2)N2CCC(n3c(=O)[nH]c4ccccc43)CC2)cc1 (stereo unspecified) was read as HGIII-sPLA2 inh inactive, NRP1-CendR mod inactive, HTR2A ag 15.7 and m5-HT2A ag conf inactive.
`COc1ccc2c(c1O)-c1c(OC)c(OC)cc3c1[C@H](C2)N(C)CC3` gave HGIII-sPLA2 inh inactive, NRP1-CendR mod inactive, HTR2A ag inactive and Arrestin-AP2 inh inactive.
For COC1CC2C=C(C)C=CC=CC(=O)NC(c3ccccc3)CC=CCCC(O)CC(=O)C2=C1O (stereo unspecified) the results were HGIII-sPLA2 inh inactive, NRP1-CendR mod inactive, HTR2A ag 21.0, OPRM1 ag 6.0 and m5-HT2A ag conf 19.1.
CCCCCn1c(=O)c(C(=O)NCc2ccco2)c(O)c2ccccc21 was read as HGIII-sPLA2 inh inactive, NRP1-CendR mod inactive, M18AAP inhibitor inactive, Hep lipid drop inactive, HTR2A ag 18.0, Arrestin-AP2 inh inactive, OPRM1 ag inactive and m5-HT2A ag conf inactive.
